Activity calls are given as the source filed them. The calls are words filed in the database; no cut-off is given here.
Tests used:
[1] = tested on: MES-SA; experiment: Cytotoxicity against human MES-SA cells assessed as cell growth inhibition incubated for 144 hrs by fluorescence microplate reader assay; type: functional, cell-based
Procedure, shortened: (§1)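 MES-SA (mCherry) and doxorubicin-selected Dx5 (eGFP; pretreated with 500 nM doxorubicin to keep P-gp expression) co-cultured, 1250 cells each per well, settled overnight. Serial dilutions added, 144 h incubation. Viability read by fluorescence (mCherry ex 585/em 610 nm; eGFP ex 485/em 510 nm). IC50 by automated curve evaluation; two-sided unpaired t-test.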

[2] = tested on: MES-SA/Dx5; experiment: Cytotoxicity against multidrug resistance human MES-SA/Dx5 cells assessed as cell growth inhibition incubated for 144 hrs by fluorescence microplate reader assay; type: functional, cell-based; conditions: MES-SA/Dx5, 144 h; procedure, shortened: as §1
[3] = Resistance ratio of IC50 for cytotoxicity against multidrug resistance human MES-SA/Dx5 cells to IC50 for cytotoxicity against human MES-SA cells; type: functional
[4] = tested on: MES-SA; experiment: Cytotoxicity against human MES-SA cells assessed as cell growth inhibition incubated for 144 hrs in presence of P-gp inhibitor Tariquidar by fluorescence microplate reader assay; type: functional, cell-based
Procedure, shortened: (§2)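 Co-culture of fluorescent MES-SA (mCherry) and Dx5 (eGFP, doxorubicin 500 nM pretreated) exposed to serial dilutions plus 0.4 µM tariquidar for 144 h. Per-line fluorescence read-out gave IC50. Resistance ratio = IC50 Dx5 / IC50 MES-SA; significance by two-sided unpaired t-test.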

[5] = tested on: MES-SA/Dx5; experiment: Cytotoxicity against multidrug resistance human MES-SA/Dx5 cells assessed as cell growth inhibition incubated for 144 hrs in presence of P-gp inhibitor Tariquidar by fluorescence microplate reader assay; type: functional, cell-based; conditions: MES-SA/Dx5, 144 h; procedure, shortened: as §2
[6] = Resistance ratio of IC50 for cytotoxicity against multidrug resistance human MES-SA/Dx5 cells in presence of P-gp inhibitor Tariquidar to IC50 for cytotoxicity against human MES-SA cells in presence of P-gp inhibitor Tariquidar; type: functional; procedure, shortened: as §2
[7] = tested on: MES-SA/Dx5; experiment: Cytotoxicity against multidrug resistance human MES-SA/Dx5 cells assessed as reduction on calcein accumulation by measuring cell distribution at 20 uM incubated for 15 mins by calcein-AM staining based flow cytometry analysis; type: functional; design: scale not given: the % may be the effect or the level left; conditions: 0.25 h
Procedure, shortened: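 Non-fluorescent Dx5 cells, 250 000 per tube, washed in serum-free DMEM, preincubated 5 min at 37 °C with compound at 20 µM. Calcein-AM then added (250 nM final) for 10 min more. Stopped with ice-cold PBS and kept on ice. Calcein fluorescence measured by flow cytometry, TO-PRO-3 live/dead gating. Controls: 20 µM verapamil, medium only.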

[8] = tested on: MES-SA/Dx5; experiment: Cytotoxicity against multidrug resistance human MES-SA/Dx5 cells assessed as inhibition of calcein-AM efflux at 20 uM incubated for 15 mins in presence of metal chelator EDTA by calcein-AM staining based flow cytometry analysis; type: functional, cell-based
Procedure, shortened: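 Calcein accumulation in non-fluorescent Dx5 cells, 250 000 per tube, with every step from preincubation to measurement in PBS containing 1 µM EDTA. Cells preincubated 5 min with 20 µM compound, then 250 nM calcein-AM for 10 min at 37 °C. Read by flow cytometry with TO-PRO-3 live/dead stain. Controls: verapamil 20 µM, no inhibitor.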

[9] = tested on: MES-SA/Dx5; experiment: Inhibition of P-gp in multidrug resistance human MES-SA/Dx5 cells assessed as inhibition of calcein-AM efflux at 20 uM incubated for 15 mins by calcein-AM staining based flow cytometry analysis

Structure (SMILES) | IC50 [1] | IC50 [2] | Ratio IC50 [3] | IC50 [4] | IC50 [5] | Ratio IC50 [6] | Activity [7] | Activity [8] | Activity [9]
CC[C@H]1CN2CC[C@H]1C[C@H]2[C@@H](Nc1c(NCc2ccccc2)c(=O)c1=O)c1ccnc2ccc(OC)cc12 | 3.1 µM | 21 µM | 6.6 | 3.9 µM | 3.4 µM | 0.9 | 53.1% | Active | –
C=C[C@H]1CN2CC[C@H]1C[C@H]2[C@@H](N)c1ccnc2ccc(OC)cc12 | 81 µM | 197 µM | 2.4 | 115 µM | 121 µM | 1 | – | – | Active
COc1cccc2c1C(=O)c1c(O)c3c(c(O)c1C2=O)C[C@@](O)(C(=O)CO)C[C@@H]3O[C@H]1C[C@H](N)[C@H](O)[C@H](C)O1 [DOXORUBICIN] | – | – | 62.5 | – | – | 0.8 | – | – | –
CC[C@H]1CN2CC[C@H]1C[C@H]2[C@@H](N)c1ccnc2ccc(OC)cc12 | 80 µM | 105 µM | 1.3 | 82 µM | 48 µM | 0.6 | – | – | –
C#C[C@H]1CN2CC[C@H]1C[C@H]2[C@@H](N)c1ccnc2ccc(OC)cc12 | 29 µM | 161 µM | 5.6 | 30 µM | 146 µM | 4.9 | – | – | –
Oc1c(CN2CCCCC2)ccc2cccnc12 | – | – | 0.1 | – | – | – | – | – | –
C=C[C@H]1CN2CC[C@H]1C[C@H]2[C@@H](Nc1c(Nc2cc(C(F)(F)F)cc(C(F)(F)F)c2)c(=O)c1=O)c1ccnc2ccc(OC)cc12 | 4.2 µM | 12 µM | 3 | 4.9 µM | 2.7 µM | 0.5 | – | – | Active
C#C[C@H]1CN2CC[C@H]1C[C@H]2[C@@H](NC(=S)Nc1cc(C(F)(F)F)cc(C(F)(F)F)c1)c1ccnc2ccc(OC)cc12 | 4.2 µM | 3.9 µM | 0.9 | – | – | – | – | – | –
CC[C@H]1CN2CC[C@H]1C[C@H]2[C@@H](Nc1c(Nc2cc(C(F)(F)F)cc(C(F)(F)F)c2)c(=O)c1=O)c1ccnc2ccc(OC)cc12 | 3.6 µM | 11 µM | 2.9 | 4.4 µM | 2.3 µM | 0.5 | – | – | –
C#C[C@H]1CN2CC[C@H]1C[C@H]2[C@H](O)c1ccnc2ccc(OC)cc12 | 111 µM | 85 µM | 0.8 | 117 µM | 79 µM | 0.7 | – | – | –
CC[C@H]1CN2CC[C@H]1C[C@H]2[C@@H](NC(=S)Nc1cc(C(F)(F)F)cc(C(F)(F)F)c1)c1ccnc2ccc(OC)cc12 | 1.3 µM | 1.5 µM | 1.2 | 1 µM | 0.9 µM | 0.8 | – | – | –
CC[C@H]1CN2CC[C@H]1C[C@H]2[C@@H](Nc1c(NCc2ccccc2)c(=S)c1=S)c1ccnc2ccc(OC)cc12 | 57 µM | 65 µM | 1.1 | 56 µM | 50 µM | 0.9 | – | – | Active
C=C[C@H]1CN2CC[C@H]1C[C@H]2[C@@H](NC(=S)Nc1cc(C(F)(F)F)cc(C(F)(F)F)c1)c1ccnc2ccc(OC)cc12 | 2.3 µM | 2.8 µM | 1.2 | – | – | – | – | – | Active
C=C[C@H]1CN2CC[C@H]1C[C@H]2[C@H](O)c1ccnc2ccc(OC)cc12 [QUININE] | 93 µM | 67 µM | 0.7 | 91 µM | 43 µM | 0.5 | – | – | Active
CC[C@H]1CN2CC[C@H]1C[C@H]2[C@H](O)c1ccnc2ccc(OC)cc12 [HYDROQUININE] | 48 µM | 47 µM | 1 | – | – | – | – | – | –
C#C[C@H]1CN2CC[C@H]1C[C@H]2[C@@H](Nc1c(Nc2cc(C(F)(F)F)cc(C(F)(F)F)c2)c(=O)c1=O)c1ccnc2ccc(OC)cc12 | 3.9 µM | 14 µM | 3.7 | 5.5 µM | 2.3 µM | 0.4 | – | – | –
